Results taken from ChEMBL document CHEMBL5653630, “Activation of the p53-MDM4 regulatory axis defines the anti-tumour response to PRMT5 inhibition through its role in regulating cellular splicing” (Sci Rep, 2018).
One block for each compound: values may come before it. Activity calls are given as the source filed them. The calls are words filed in the database; no cut-off is given here.

Tests used:
MDA-MB-468 [1] = assay: Induction of cell cycle arrest in human MDA-MB-468 cells assessed as increase in sub-2n cell population measured upto 5000 nM measured for 7 to 10 days by propidium iodide staining based flow cytometric analysis; type: functional; settings: time 7-10 day
MDA-MB-468 [2] = assay: Induction of cell cycle arrest in human MDA-MB-468 cells assessed as increase in 4n cell population measured upto 5000 nM measured for 7 to 10 days by propidium iodide staining based flow cytometric analysis; type: functional; settings: time 7-10 day
JVM-2 = assay: Induction of cell cycle arrest in human JVM-2 cells assessed as increase in 2n cell population measured upto 5000 nM measured for 3 days by propidium iodide staining based flow cytometric analysis; type: functional; settings: time 3.0 day
[3] = Toxicity in mouse assessed as body weight loss at 25 mg/kg, po pretreated for 21 days followed by treatment holiday for 10 days and further compound treatment for 2 weeks starting from day 32 followed by 1 week treatment holiday; type: organism-based; settings: in vivo, 504 h, time 21 day
Z-138 [4] = assay: In vivo inhibition of PRMT5 in human Z138 cells xenografted in mouse assessed as increase in PHLDA3 expression at 100 mg/kg, po BID measured for 7 days; type: functional, organism-based; settings: time 7.0 day
Maver1 = assay: Induction of apoptosis in human MAVER-1 cells assessed as early apoptotic cells incubated for 6 days by annexin-V/FITC propidium iodide staining based flow cytometry analysis; type: functional, cell-based; settings: dose <= 5000.0 nM, time 6.0 day
[5] = Antiproliferative activity against human A7 cells assessed as cell growth inhibition incubated for 10 days; type: functional; settings: A7, 240 h, time 10 day
Method in brief: (§1)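 Cells kept in RPMI-1640 with 10% FBS, 2 mM L-alanyl-L-glutamine and 1 mM Na pyruvate (or a special medium) at 37°C, 5% CO2. Compound added 24 h after seeding, 10 concentrations in 3.16-fold dilution, 0.1% DMSO final. Medium replaced and cells re-dosed at 168 h; 240 h incubation. Nuclei fixed, dye-stained and imaged. gIC50 = growth midway between untreated and time-zero cell counts, from a 4-parameter fit.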

JAR = assay: Antiproliferative activity against human JAR cells assessed as cell growth inhibition incubated for 10 days; type: functional; settings: 240 h, time 10 day
Method in brief: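 Eurofins-panel 10-day assay in 384-well plates. Cells grown in RPMI-1640 with 10% FBS, 2 mM L-alanyl-L-glutamine and 1mM Na pyruvate, or a special medium, at 37°C in 5% CO₂. Compound added 24 h after seeding, 10-point 3.16-fold series in 0.1% DMSO. Medium replaced and compound re-dosed at 168 h. Nuclei fixed and stained after 240 h, then imaged to give a relative cell count. gIC50 is the concentration giving growth midway between untreated and time-zero counts, from a 4-parameter fit.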

D283 Med = assay: Antiproliferative activity against human D283 Med cells assessed as cell growth inhibition incubated for 10 days; type: functional; settings: 240 h, time 10 day
Method in brief: (§2)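 Outsourced panel run in 384-well plates. Cells were grown in RPMI-1640/10% FBS or a special medium at 37°C, 5% CO2. Compound was added 24 h after seeding as a 10-point, 3.16-fold series in 0.1% DMSO. Medium was refreshed and cells re-dosed at 168 h, with a time-zero plate kept. At 240 h cells were fixed, nuclei stained and imaged. gIC50 is growth midway between untreated and time zero, from a 4-parameter fit.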

SK-N-DZ = assay: Antiproliferative activity against human SK-N-DZ cells assessed as cell growth inhibition incubated for 10 days; type: functional; settings: 240 h, time 10 day
LNCaP = assay: Antiproliferative activity against human LNCaP cells assessed as cell growth inhibition incubated for 10 days; type: functional; settings: 240 h, time 10 day
SK-MEL3 = assay: Antiproliferative activity against human SK-MEL3 cells assessed as cell growth inhibition incubated for 10 days; type: functional; settings: SK-MEL3, 240 h, time 10 day
Z-138 [6] = assay: Induction of cell cycle arrest in human Z138 cells expressing full length MDM4 assessed as accumulation of cells at G1 phase at 500 nM incubated for 4 days; type: functional, cell-based; settings: time 4.0 day
RPMI-8226 = assay: Antiproliferative activity against human RPMI-8226 cells assessed as cell growth inhibition incubated for 10 days; type: functional; settings: RPMI-8226, 240 h, time 10 day
A204 = assay: Antiproliferative activity against human A204 cells assessed as cell growth inhibition incubated for 10 days; type: functional; settings: A204, 240 h, time 10 day; method in brief: as §1
A498 = assay: Antiproliferative activity against human A498 cells assessed as cell growth inhibition incubated for 10 days; type: functional; settings: A498, 240 h, time 10 day; method in brief: as §1
Calu-6 = assay: Antiproliferative activity against human Calu-6 cells assessed as cell growth inhibition incubated for 10 days; type: functional; settings: Calu-6, 240 h, time 10 day; method in brief: as §2
HT-1080 = assay: Antiproliferative activity against human HT-1080 cells assessed as cell growth inhibition incubated for 10 days; type: functional; settings: HT-1080, 240 h, time 10 day; method in brief: as §2
[7] = molecular target: Protein arginine N-methyltransferase 5 (Homo sapiens) (UniProt O14744); assay: Inhibition of PRMT5 in human Z138 cells assessed as full length MDM4 splicing at 200 to 1000 nM incubated for 3 days by RT-PCR analysis; type: cell-based; settings: dose 200-1000 nM, time 3.0 day
Chain of Protein arginine N-methyltransferase 5 (Homo sapiens) (O14744 whole entry): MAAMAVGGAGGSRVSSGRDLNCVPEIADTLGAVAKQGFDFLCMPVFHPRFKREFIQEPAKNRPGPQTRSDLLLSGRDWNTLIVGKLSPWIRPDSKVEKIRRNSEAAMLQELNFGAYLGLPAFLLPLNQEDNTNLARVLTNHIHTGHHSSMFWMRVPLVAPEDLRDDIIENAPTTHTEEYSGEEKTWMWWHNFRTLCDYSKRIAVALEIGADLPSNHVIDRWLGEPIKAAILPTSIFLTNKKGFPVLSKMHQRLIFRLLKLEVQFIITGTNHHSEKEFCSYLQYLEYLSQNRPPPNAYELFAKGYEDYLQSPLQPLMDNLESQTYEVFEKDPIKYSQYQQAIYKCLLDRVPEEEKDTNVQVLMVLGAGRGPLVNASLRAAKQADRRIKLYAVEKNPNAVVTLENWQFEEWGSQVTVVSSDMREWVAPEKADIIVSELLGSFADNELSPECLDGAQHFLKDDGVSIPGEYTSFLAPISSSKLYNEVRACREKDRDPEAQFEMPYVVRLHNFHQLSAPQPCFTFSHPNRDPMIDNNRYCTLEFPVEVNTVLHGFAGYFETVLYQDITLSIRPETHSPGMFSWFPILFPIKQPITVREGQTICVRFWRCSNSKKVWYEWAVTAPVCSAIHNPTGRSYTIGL

CAKI-2 = assay: Antiproliferative activity against human CAKI-2 cells assessed as cell growth inhibition incubated for 10 days; type: functional; settings: CAKI-2, 240 h, time 10 day; method in brief: as §1
EM-2 = assay: Antiproliferative activity against human EM-2 cells assessed as cell growth inhibition incubated for 10 days; type: functional; settings: EM-2, 240 h, time 10 day; method in brief: as §2
COR-L105 = assay: Antiproliferative activity against human COR-L105 cells assessed as cell growth inhibition incubated for 10 days; type: functional; settings: COR-L105, 240 h, time 10 day; method in brief: as §2
MHH-PREB-1 = assay: Antiproliferative activity against human MHH-PREB-1 cells assessed as cell growth inhibition incubated for 10 days; type: functional; settings: MHH-PREB-1, 240 h, time 10 day
U2OS = assay: Antiproliferative activity against human U2OS cells assessed as cell growth inhibition incubated for 10 days; type: functional; settings: 240 h, time 10 day
[8] = molecular target: Protein arginine N-methyltransferase 5 (Homo sapiens) (UniProt O14744); assay: Inhibition of PRMT5 in p53 knockout human Z138 cells effect on p21 expression at 500 nM incubated for 3 to 11 days by Western blot analysis; type: cell-based; settings: time 3-11 day
DBTRG-05MG = assay: Antiproliferative activity against human DBTRG-05MG cells assessed as cell growth inhibition incubated for 10 days; type: functional; settings: 240 h, time 10 day; method in brief: as §2
[9] = molecular target: Protein arginine N-methyltransferase 5 (Homo sapiens) (UniProt O14744); assay: Inhibition of PRMT5 in human Z138 cells assessed as effect on KHSRP level by measuring fold change by LC-MS/MS analysis relative to control; type: cell-based
ChaGo-K-1 = assay: Antiproliferative activity against human ChaGo-K-1 cells assessed as cell growth inhibition incubated for 10 days; type: functional; settings: ChaGo-K-1, 240 h, time 10 day; method in brief: as §2
[10] = molecular target: Protein arginine N-methyltransferase 5 (Homo sapiens) (UniProt O14744); assay: Inhibition of PRMT5 in p53 knockout human Z138 cells effect on p53 expression at 500 nM incubated for 3 to 11 days by Western blot analysis; type: cell-based; settings: time 3-11 day
T98G = assay: Antiproliferative activity against human T98G cells assessed as cell growth inhibition incubated for 10 days; type: functional; settings: 240 h, time 10 day
NCI-H292 = assay: Antiproliferative activity against human NCI-H292 cells assessed as cell growth inhibition incubated for 10 days; type: functional; settings: NCI-H292, 240 h, time 10 day

Compound: CC(=O)N1CCC(Nc2cc(C(=O)NC[C@H](O)CN3CCc4ccccc4C3)ncn2)CC1 [PEMRAMETOSTAT]
Activity (MDA-MB-468 [1]): Active
Activity (MDA-MB-468 [2]): Active
Activity (JVM-2): Active
Activity [3]: Non-Toxic
inhibition (Z-138 [4]): Active
Activity (Maver1): Dose-Dependent Effect

GI50 (SK-N-DZ): 0.257 µM
GI50 (LNCaP): 2.93 µM
GI50 (SK-MEL3): 0.181 µM
GI50 (RPMI-8226): 0.0584 µM
GI50 (Calu-6): 0.206 µM
GI50 (HT-1080): 0.0535 µM
inhibition [7]: Active
GI50 (U2OS): 0.485 µM
inhibition [8]: inactive
fold change (FC) [9]: -7.8
inhibition [10]: inactive
GI50 (NCI-H292): 0.166 µM
Compound: O=C(NC[C@H](O)CN1CCc2ccccc2C1)c1ccnc(NC2CCC2)c1
GI50 [5]: 0.0367 µM
GI50 (JAR): 0.485 µM
GI50 (D283 Med): 0.0235 µM
Activity (Z-138 [6]): Active
GI50 (A204): 0.223 µM
GI50 (A498): 0.0507 µM
GI50 (CAKI-2): 0.114 µM
GI50 (EM-2): 0.094 µM
GI50 (COR-L105): 0.314 µM
GI50 (MHH-PREB-1): 10 µM
GI50 (DBTRG-05MG): 0.156 µM
GI50 (ChaGo-K-1): 1.19 µM
GI50 (T98G): 0.0273 µM
